Screening results: PubChem BioAssay, several laboratories
Shown are actives, neighbours in structure and some others; about 2.3% of the full set was active somewhere.
HNF4A DNA FP: change in binding of human HNF4 alpha to DNA. P41235. HNF4a-FITC DNA binding, fluorescence polarization, 1 h. activity change, % at 10 µM. 360,000 tested, 0.3% active; in the data active means activity change above about 30%, passing the limit was not always enough
Target sequence (P41235 whole entry, looked up): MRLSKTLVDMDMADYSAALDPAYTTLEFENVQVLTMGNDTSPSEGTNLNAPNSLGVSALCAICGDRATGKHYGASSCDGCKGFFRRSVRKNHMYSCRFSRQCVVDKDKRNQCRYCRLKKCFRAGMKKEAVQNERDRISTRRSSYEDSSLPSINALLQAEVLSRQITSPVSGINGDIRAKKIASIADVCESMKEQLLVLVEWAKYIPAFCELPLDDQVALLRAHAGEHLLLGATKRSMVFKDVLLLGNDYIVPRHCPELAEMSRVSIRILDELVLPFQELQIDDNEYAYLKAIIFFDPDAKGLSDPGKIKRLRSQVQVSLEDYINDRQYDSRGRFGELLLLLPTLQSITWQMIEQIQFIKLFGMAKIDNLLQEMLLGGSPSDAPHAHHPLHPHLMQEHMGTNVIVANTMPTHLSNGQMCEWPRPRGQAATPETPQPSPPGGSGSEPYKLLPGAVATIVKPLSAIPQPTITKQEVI
Rpn11 inh: inhibitors of human proteasome Rpn11 | O00487 | human 26S proteasome, Ub4-pepOG fluorescence polarization; 20S core pre-blocked with epoxomicin | 360,000 tested, 0.59% active | inhibition, % at 20 µM | AID 588493;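 active means inhibition at 20 µM, scaled to each plate's controls, above about 33%, limit read from the data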
CSN deneddyl inh: CSN deneddylation inhibition; inhibition, % at 12.5 µM; 360,000 tested, 0.38% active; Purified CSN, SCF-Nedd8-OG deneddylation, fluorescence polarization; Q92905;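 active means pattern-corrected inhibition above about 35%, with an unprinted fluorescence ratio check between 0.5 and 1.5, limit read from the data, passing the limit was not always enough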;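 further: 0% = enzyme with substrate and 100% = substrate without enzyme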
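assay system = purified human Csn5 enzyme expressed in HEK293T cells | amount = 0.24 nM enzyme | buffer or medium = Tris/NaCl/DTT buffer, pH 7.5 | reagent = 10 nM SCFSkp2-Nedd8OG | compound = one concentration, 12.5 µM, 0.25% DMSO | times = 90 min reaction at room temperature | signal = FP | read-out basis = % inhibition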
TPT1 inh: inhibitors of Candida albicans tRNA 2'-phosphotransferase TPT1. inhibition, % at 5 µM. AID 1962. 300,000 tested, 0.81% active. recombinant caTPT1, FP RNA substrate dephosphorylation;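 active means inhibition above the mean of all tested compounds plus 3 SD, set per screening campaign, cut at about 24% in these data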;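 further: plate controls were DMSO alone for no effect and ferristatin control at 100 nM for full effect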
Myeloid diff 2: promotes myeloid progenitor differentiation; ER-HoxA9 myeloid progenitors, lysozyme-GFP differentiation, flow cytometry; calls only at 10 µM; 360,000 tested, 1% active;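 active means normalized GFP-positive differentiation at or above the plate's own cutoff, the solvent-only control mean plus 3 SD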;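 further: cells exposed to compound for four days before flow analysis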
Myeloid diff: promotes myeloid progenitor differentiation; ER-HoxA9 myeloid progenitors, GFP/Mac1 double-positive flow; calls only; shares compounds with Myeloid diff 2; 2,300 tested, 2% active; AID 651706;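 active means share of green or green-and-red cells above 9 and 9% in run 1 or 4 and 3% in run 2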
GFP autofluor: compound fluorescence in myeloid differentiation counter-screen; AID 651707; shares compounds with Myeloid diff 2; ER-HoxA9 myeloid progenitors, no estrogen, GFP autofluorescence flow cytometry; vehicle wells 0%, positive control 100%; 2,300 tested, 7.4% active; fluorescence response, % (no concentration beside the values);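 active means over 5% cells positive for green fluorescent reporter, or over 2% positive for both it and APC stain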;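 further: range taken on the double positive population between DMSO and positive control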
* = called active by the depositor; i = inactive; / = no result shown; + = active, no number.

SMILES	HNF4A DNA FP	Rpn11 inh	CSN deneddyl inh	TPT1 inh	Myeloid diff 2	Myeloid diff	GFP autofluor
Cc1cc(Cl)cc(Br)c1OCCCCn1cncn1	2	0	-5	-1	+	i	1
O=C(NN1C(=O)/C(=C/c2cccs2)SC1=S)c1ccccc1	1	8	3	-1	i	/	/
Cc1ccc(-c2csc(NC(=O)c3c(C)noc3C)n2)cc1	3	2	-2	/	+	i	0
O=C(/C=C/c1ccco1)N1CCN(c2ncccn2)CC1	0	-10	-6	-1	i	/	/
CCCC(/C=C/c1ccc(OC(C)=O)cc1)=C1/c2ccccc2C(=O)N1c1ccccc1	4	11	-8	/	i	/	/
COc1cccc(C(=O)NC(=S)Nc2ccc3c4c(cccc24)CC3)c1	5	13	9	0	+	i	1
CN(C)c1ccc(/C=C2\Oc3ccc(C#Cc4cccc(N)c4)cc3C2=O)cc1	146	/	80	/	i	i	98*
O=C(CCc1nc2ccccc2[nH]c1=O)OCC(=O)N1CCc2ccccc21	-3	8	-2	2	i	i	0
CCOC(=O)C1=C(COC(=O)c2ccc(Cl)nc2)NC(=O)NC1C (stereo not drawn)	2	-2	-1	/	i	/	/
O=[N+]([O-])c1ccc(-c2cn3c(n2)CCC3)cc1	-3	-3	2	3	i	/	/
C=CCNC(=S)/N=c1/ccccn1CC	-2	-3	-2	1	i	i	4
O=C(Nc1cnns1)Oc1ccccc1	0	1	2	/	i	/	/
CCCOc1ccc(N2C(=O)CC(S/C(N)=N/N=C(\C)c3cccs3)C2=O)cc1 (stereo not drawn)	1	-9	0	1	i	i	0
Cc1ccc(CNc2ccc3c(c2)ncn3C(C)(C)C)cc1	0	0	0	1	i	/	/
CC(C)c1nc(CNC(=O)CC2C(=O)NCCN2Cc2ccccc2)cs1 (stereo not drawn)	3	9	2	/	i	i	0
CC1CC(C)CN(C(=O)COC(=O)c2cccc(S(=O)(=O)N(C)c3ccccc3)c2)C1 (stereo not drawn)	-2	1	-1	/	i	/	/
O=C1CCC/C(=N/NC(=O)c2ccc(NS(=O)(=O)c3cccs3)cc2)C1	0	27	6	2	i	i	0
CCC1(c2ccc(F)cc2)NC(=O)N(CC(=O)N(C)C2CCS(=O)(=O)C2)C1=O (stereo not drawn)	3	5	4	-3	i	/	/
COc1ccccc1Cc1c(C(C)(C)C)nc2c3ccccc3ccn12	1	6	-4	/	+	i	0
O=C(CN(C(=O)CNC(=O)c1cccs1)c1ccc(F)cc1)NC1CCCCC1	-2	-1	-2	2	i	/	/
CCOC(=O)c1ccc(NC(=O)C2CCN(C(=O)c3ccc(OC)c(OC)c3)CC2)cc1	0	1	-4	0	i	i	0
CCOc1ccc(NS(=O)(=O)c2ccc(NS(=O)(=O)c3ccccc3)cc2)cc1	2	9	4	-3	i	i	0
CCc1nn(CC(=O)NCCCN(Cc2ccccc2)C(C)C)c(=O)c2cc3sccc3n12	2	-3	-4	-2	+	i	0
CCOc1ccc(NC(=S)NC(=O)/C=C/c2ccc(C)cc2)c([N+](=O)[O-])c1	0	3	-1	0	/	/	/
N#Cc1c(N2CCN(C(=O)c3ccco3)CC2)nc(-c2ccccc2)c2c1CCCC2	3	4	2	2	i	i	0
O=S(=O)(c1ccccc1)N1CN(c2ccc(F)cc2F)c2nc3ccccc3nc21	0	-5	5	/	i	/	/
CCCCCCCCN1C(=O)[C@H](CC(=O)N2CCN(C(=O)OCC)CC2)C[C@@]2(C(=O)OC)CCCCC=C12	0	/	-1	/	i	/	/
COc1ccc(Cn2nnnc2CN2CCc3ccccc32)cc1	-2	3	8	3	+	i	3
CC1CCN(c2nc(CN3CCCCC3)nc3scc(-c4ccccc4)c23)CC1	4	9	1	4	i	i	0
